Tests used:
Rattus norvegicus [1] = test: Liver uptake after 1 day was determined in female Fischer rats after [125I]-labeled compound complexed with bovine serum albumin was injected intravenously; type: functional
In short: (§1)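 Female Fischer 344 rats (fed ad libitum) under ether anaesthesia received the ¹²⁵I fatty acid in a lateral tail vein. Dose was ~3.8–4.8 μCi per rat (sp act ~125–240 mCi/mmol), given in 0.5 mL 6% bovine albumin (final ethanol 10%) after filtration. Four rats per time point were used. Tissue radioactivity is % injected dose/g, mean with range, calculated against standards of the injected solution.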

Rattus norvegicus [2] = test: Liver uptake after 30 min was determined in female Fischer rats after [125I]-labeled compound complexed with bovine serum albumin was injected intravenously; type: functional; in short: as §1
Rattus norvegicus [3] = test: Liver uptake after 4 hr was determined in female Fischer rats after [125I]-labeled compound complexed with bovine serum albumin was injected intravenously; type: functional; in short: as §1
Rattus norvegicus [4] = test: Liver uptake after 5 min was determined in female Fischer rats after [125I]-labeled compound complexed with bovine serum albumin was injected intravenously; type: functional; in short: as §1
Rattus norvegicus [5] = test: Liver uptake after 60 min was determined in female Fischer rats after [125I]-labeled compound complexed with bovine serum albumin was injected intravenously; type: functional; in short: as §1
Rattus norvegicus [6] = test: Lungs uptake after 1 day was determined in female Fischer rats after [125I]-labeled compound complexed with bovine serum albumin was injected intravenously; type: functional; in short: as §1
Rattus norvegicus [7] = test: Lungs uptake after 30 min was determined in female Fischer rats after [125I]-labeled compound complexed with bovine serum albumin was injected intravenously; type: functional; in short: as §1
Rattus norvegicus [8] = test: Lungs uptake after 3 days was determined in female Fischer rats after [125I]-labeled compound complexed with bovine serum albumin was injected intravenously; type: functional; in short: as §1
Rattus norvegicus [9] = test: Lungs uptake after 4 hr was determined in female Fischer rats after [125I]-labeled compound complexed with bovine serum albumin was injected intravenously; type: functional; in short: as §1
Rattus norvegicus [10] = test: Lungs uptake after 5 min was determined in female Fischer rats after [125I]-labeled compound complexed with bovine serum albumin was injected intravenously; type: functional; in short: as §1
Rattus norvegicus [11] = test: Thyroid uptake after 1 day was determined in female Fischer rats after [125I]-labeled compound complexed with bovine serum albumin was injected intravenously; type: functional
In short: (§2)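 Female Fischer 344 rats with free access to food and water. The 125I-labelled fatty acid (~3.8–4.8 μCi; sp act. ~125–240 mCi/mmol) was complexed with 6% bovine serum albumin (10% final ethanol), filtered, and 0.5 mL was injected via a lateral tail vein under ether anaesthesia. Four rats per time point. Values are mean % injected dose/g, calculated against injectate standards. Thyroid weight was taken as 7.5 mg/100 g body weight.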

Rattus norvegicus [12] = test: Thyroid uptake after 2 hr was determined in female Fischer rats after [125I]-labeled compound complexed with bovine serum albumin was injected intravenously; type: functional; in short: as §2
Rattus norvegicus [13] = test: Thyroid uptake after 30 min was determined in female Fischer rats after [125I]-labeled compound complexed with bovine serum albumin was injected intravenously; type: functional; in short: as §2
Rattus norvegicus [14] = test: Thyroid uptake after 3 days was determined in female Fischer rats after [125I]-labeled compound complexed with bovine serum albumin was injected intravenously; type: functional; in short: as §2
Rattus norvegicus [15] = test: Thyroid uptake after 4 hr was determined in female Fischer rats after [125I]-labeled compound complexed with bovine serum albumin was injected intravenously; type: functional; in short: as §2
Rattus norvegicus [16] = test: Thyroid uptake after 60 min was determined in female Fischer rats after [125I]-labeled compound complexed with bovine serum albumin was injected intravenously; type: functional; in short: as §2
Rattus norvegicus [17] = test: Thyroid uptake after 5 min was determined in female Fischer rats after [125I]-labeled compound complexed with bovine serum albumin was injected intravenously; type: functional; in short: as §2
Rattus norvegicus [18] = test: Heart uptake after 60 min was determined in female Fischer rats after [125I]-labeled compound complexed with bovine serum albumin was injected intravenously; type: functional; in short: as §1
Rattus norvegicus [19] = test: Blood uptake after 1 day was determined in female Fischer rats after [125I]-labeled compound complexed with bovine serum albumin was injected intravenously; type: functional; in short: as §1
Rattus norvegicus [20] = test: Blood uptake after 30 min was determined in female Fischer rats after [125I]-labeled compound complexed with bovine serum albumin was injected intravenously; type: functional; in short: as §1
Rattus norvegicus [21] = test: Blood uptake after 4 hr was determined in female Fischer rats after [125I]-labeled compound complexed with bovine serum albumin was injected intravenously; type: functional; in short: as §1
Rattus norvegicus [22] = test: Blood uptake after 5 min was determined in female Fischer rats after [125I]-labeled compound complexed with bovine serum albumin was injected intravenously; type: functional; in short: as §1
Rattus norvegicus [23] = test: Blood uptake after 60 min was determined in female Fischer rats after [125I]-labeled compound complexed with bovine serum albumin was injected intravenously; type: functional; in short: as §1
Rattus norvegicus [24] = test: Heart uptake after 1 day was determined in female Fischer rats after [125I]-labeled compound complexed with bovine serum albumin was injected intravenously; type: functional; in short: as §1
Rattus norvegicus [25] = test: Heart uptake after 2 hr was determined in female Fischer rats after [125I]-labeled compound complexed with bovine serum albumin was injected intravenously; type: functional; in short: as §1
Rattus norvegicus [26] = test: Heart uptake after 30 min was determined in female Fischer rats after [125I]-labeled compound complexed with bovine serum albumin was injected intravenously; type: functional; in short: as §1
[27] = Ratio of heart to blood uptake after 120 min was determined in female Fischer rats after [125I]-labeled compound complexed with bovine serum albumin was injected intravenously; type: functional
In short: (§3)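 Female Fischer 344 rats (food and water ad libitum) given the 125I-labelled fatty acid in 6% bovine albumin with 10% final ethanol, filtered, 0.5 mL into a lateral tail vein under ether anaesthesia. Four rats per time point. Tissue activity expressed as % injected dose/g against assayed injectate standards. Mean heart/tissue ratios were calculated from mean %ID/g values.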

[28] = Ratio of heart to blood uptake after 240 min was determined in female Fischer rats after [125I]-labeled compound complexed with bovine serum albumin was injected intravenously; type: functional; in short: as §3
[29] = Ratio of heart to blood uptake after 5 min was determined in female Fischer rats after [125I]-labeled compound complexed with bovine serum albumin was injected intravenously; type: functional; in short: as §3
[30] = Ratio of heart to blood uptake after 60 min was determined in female Fischer rats after [125I]-labeled compound complexed with bovine serum albumin was injected intravenously; type: functional; in short: as §3
[31] = Ratio of heart to kidneys uptake after 120 min was determined in female Fischer rats after [125I]-labeled compound complexed with bovine serum albumin was injected intravenously; type: functional, Heart/Kidney; in short: as §3
[32] = Ratio of heart to kidneys uptake after 30 min was determined in female Fischer rats after [125I]-labeled compound complexed with bovine serum albumin was injected intravenously; type: functional, Heart/Kidney; in short: as §3
[33] = Ratio of heart to kidneys uptake after 5 min was determined in female Fischer rats after [125I]-labeled compound complexed with bovine serum albumin was injected intravenously; type: functional, Heart/Kidney; in short: as §3
[34] = Ratio of heart to kidneys uptake after 60 min was determined in female Fischer rats after [125I]-labeled compound complexed with bovine serum albumin was injected intravenously; type: functional, Heart/Kidney; in short: as §3
[35] = Ratio of heart to liver uptake after 120 min was determined in female Fischer rats after [125I]-labeled compound complexed with bovine serum albumin was injected intravenously; type: functional; in short: as §3
[36] = Ratio of heart to liver uptake after 5 min was determined in female Fischer rats after [125I]-labeled compound complexed with bovine serum albumin was injected intravenously; type: functional; in short: as §3
[37] = Ratio of heart to liver uptake after 240 min was determined in female Fischer rats after [125I]-labeled compound complexed with bovine serum albumin was injected intravenously; type: functional; in short: as §3
[38] = Ratio of heart to lungs uptake after 240 min was determined in female Fischer rats after [125I]-labeled compound complexed with bovine serum albumin was injected intravenously; type: functional; in short: as §3
[39] = Ratio of heart to lungs uptake after 60 min was determined in female Fischer rats after [125I]-labeled compound complexed with bovine serum albumin was injected intravenously; type: functional; in short: as §3
[40] = Ratio of heart to liver uptake after 30 min was determined in female Fischer rats after [125I]-labeled compound complexed with bovine serum albumin was injected intravenously; type: functional; in short: as §3
Rattus norvegicus [41] = test: Heart uptake after 4 hr was determined in female Fischer rats after [125I]-labeled compound complexed with bovine serum albumin was injected intravenously; type: functional; in short: as §1

## O=C(O)CCCCCCC[Te]CCCCCCC/C=C/I
Rattus norvegicus [1]
  Injected dose/g: 1.64%
Rattus norvegicus [2]
  Injected dose/g: 5.69%
Rattus norvegicus [3]
  Injected dose/g: 3.76%
Rattus norvegicus [4]
  Injected dose/g: 6.41%
Rattus norvegicus [5]
  Injected dose/g: 4.87%
Rattus norvegicus [6]
  Injected dose/g: 0.55%
Rattus norvegicus [7]
  Injected dose/g: 1.52%
Rattus norvegicus [8]
  Injected dose/g: 0.34%
Rattus norvegicus [9]
  Injected dose/g: 1.21%
Rattus norvegicus [10]
  Injected dose/g: 1.63%
Rattus norvegicus [11]
  Injected dose/g: 294%
Rattus norvegicus [12]
  Injected dose/g: 38.5%
Rattus norvegicus [13]
  Injected dose/g: 15%
Rattus norvegicus [14]
  Injected dose/g: 267%
Rattus norvegicus [15]
  Injected dose/g: 66.9%
Rattus norvegicus [16]
  Injected dose/g: 24.8%
Rattus norvegicus [17]
  Injected dose/g: 9.21%
Rattus norvegicus [18]
  Injected dose/g: 5.17%
Rattus norvegicus [19]
  Injected dose/g: 0.46%
Rattus norvegicus [20]
  Injected dose/g: 0.45%
Rattus norvegicus [21]
  Injected dose/g: 0.53%
Rattus norvegicus [22]
  Injected dose/g: 0.23%
Rattus norvegicus [23]
  Injected dose/g: 0.36%
Rattus norvegicus [24]
  Injected dose/g: 0.86%
Rattus norvegicus [25]
  Injected dose/g: 3.9%
Rattus norvegicus [26]
  Injected dose/g: 3.76%
[27]
  Ratio: 9
[28]
  Ratio: 4
[29]
  Ratio: 21
[30]
  Ratio: 14
[31]
  Ratio: 3.1
[32]
  Ratio: 3.7
[33]
  Ratio: 3.1
[34]
  Ratio: 3.4
[35]
  Ratio: 0.84
[36]
  Ratio: 0.75
[37]
  Ratio: 0.93
[38]
  Ratio: 2.9
[39]
  Ratio: 3.3
[40]
  Ratio: 0.66
Rattus norvegicus [41]
  Injected dose/g: 3.51%

## O=C(O)CCCCCCCCC[Te]CCCCC/C=C/I
Rattus norvegicus [1]
  Injected dose/g: 0.52%
Rattus norvegicus [2]
  Injected dose/g: 6.49%
Rattus norvegicus [3]
  Injected dose/g: 2.52%
Rattus norvegicus [4]
  Injected dose/g: 8.33%
Rattus norvegicus [5]
  Injected dose/g: 5.15%
Rattus norvegicus [6]
  Injected dose/g: 0.76%
Rattus norvegicus [7]
  Injected dose/g: 2.06%
Rattus norvegicus [8]
  Injected dose/g: 0.32%
Rattus norvegicus [9]
  Injected dose/g: 1.59%
Rattus norvegicus [10]
  Injected dose/g: 2.49%
Rattus norvegicus [11]
  Injected dose/g: 221%
Rattus norvegicus [12]
  Injected dose/g: 45%
Rattus norvegicus [13]
  Injected dose/g: 29%
Rattus norvegicus [14]
  Injected dose/g: 227%
Rattus norvegicus [15]
  Injected dose/g: 72%
Rattus norvegicus [16]
  Injected dose/g: 37%
Rattus norvegicus [17]
  Injected dose/g: 29%
Rattus norvegicus [18]
  Injected dose/g: 3.63%
Rattus norvegicus [19]
  Injected dose/g: 0.62%
Rattus norvegicus [20]
  Injected dose/g: 0.66%
Rattus norvegicus [21]
  Injected dose/g: 1.03%
Rattus norvegicus [22]
  Injected dose/g: 0.45%
Rattus norvegicus [23]
  Injected dose/g: 0.67%
Rattus norvegicus [24]
  Injected dose/g: 0.69%
Rattus norvegicus [25]
  Injected dose/g: 3.8%
Rattus norvegicus [26]
  Injected dose/g: 3.05%
[27]
  Ratio: 5
[28]
  Ratio: 2
[29]
  Ratio: 7
[30]
  Ratio: 5
[31]
  Ratio: 2.5
[32]
  Ratio: 1.5
[33]
  Ratio: 1.4
[34]
  Ratio: 1
[35]
  Ratio: 1.1
[36]
  Ratio: 0.37
[37]
  Ratio: 0.97
[38]
  Ratio: 1.5
[39]
  Ratio: 1.8
[40]
  Ratio: 0.47
Rattus norvegicus [41]
  Injected dose/g: 2.44%

Source: ChEMBL document CHEMBL1122777, “Effect of tellurium position on the myocardial uptake of radioiodinated 18-iodotellura-17-octadecenoic acid analogues” (1984)
